According to ChEMBL document CHEMBL1122366, “Potential antiatherosclerotic agents. 3. Substituted benzoic and non benzoic acid analogues of cetaben” (1983):
“And” between values parts separate entries of the source, which are not always exact repeats. Equal values may be shown once.

Legend:
[1] = test system: Rattus norvegicus; test: In vivo triglyceride lowering activity when dosed at 0.03 % of the diet; assay type: functional
How it was run: (§1)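 Normal rats were dosed in the diet. Serum sterol and triglyceride levels were measured and expressed as the mean percent of control values. Significance versus control was reported at p < 0.05, 0.01 and 0.001.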

[2] = molecular target: T1, Sterol O-acyltransferase 1 (Rattus norvegicus) (UniProt O70536); test: In vitro inhibition of acyl coenzyme A:cholesterol acyltransferase; set-up: concentration or dose not given beside the values; settings: concentration not given here
T1 sequence (whole entry): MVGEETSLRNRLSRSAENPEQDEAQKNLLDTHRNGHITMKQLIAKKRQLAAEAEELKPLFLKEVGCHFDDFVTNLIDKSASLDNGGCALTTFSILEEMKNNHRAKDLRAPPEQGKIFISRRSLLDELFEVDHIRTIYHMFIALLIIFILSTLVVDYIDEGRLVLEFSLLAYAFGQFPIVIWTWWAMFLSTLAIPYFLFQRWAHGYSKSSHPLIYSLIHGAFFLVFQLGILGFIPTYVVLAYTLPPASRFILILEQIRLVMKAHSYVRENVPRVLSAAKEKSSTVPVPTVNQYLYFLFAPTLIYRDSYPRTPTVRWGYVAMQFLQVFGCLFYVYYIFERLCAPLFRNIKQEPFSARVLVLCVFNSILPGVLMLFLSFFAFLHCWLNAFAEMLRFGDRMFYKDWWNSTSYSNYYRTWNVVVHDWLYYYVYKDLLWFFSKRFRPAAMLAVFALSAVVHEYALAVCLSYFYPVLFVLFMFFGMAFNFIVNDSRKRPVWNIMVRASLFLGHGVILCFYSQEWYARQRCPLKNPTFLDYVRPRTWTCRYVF
How it was run: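 Enzyme fatty acyl-CoA:cholesterol acyltransferase (ACAT), assayed in vitro at a single drug concentration of 5.2 μg/mL. The value is the mean percent inhibition of enzyme activity.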

[3] = test system: Rattus norvegicus; test: In vivo sterol lowering activity at dose of 0.10 % of the diet; assay type: functional; how it was run: as §1
[4] = test system: Rattus norvegicus; test: In vivo triglyceride lowering activity when dosed as 0.01 % of the diet; assay type: functional; how it was run: as §1
[5] = test system: Rattus norvegicus; test: In vivo sterol lowering activity when dosed as 0.03 % of the diet; assay type: functional; how it was run: as §1
[6] = test system: Rattus norvegicus; test: In vivo sterol lowering activity when dosed as 0.01 % of the diet; assay type: functional; how it was run: as §1
[7] = test system: Rattus norvegicus; test: In vivo triglyceride lowering activity dosed at 0.10 % of the diet.; assay type: functional; how it was run: as §1

| SMILES | serum triglyceride level, percent of control [1] | inhibition [2] | serum sterol level, percent of control [3] | serum triglyceride level, percent of control [4] | serum sterol level, percent of control [5] | serum sterol level, % of control [6] | serum triglyceride, percent of control [7] |
| --- | --- | --- | --- | --- | --- | --- | --- |
| CCCCCCCCCCCCCCCCNc1ccc(C(=O)SCCO)cc1 | 74% | 1% | <84% | 70% | <86% | <87% | <59% |
| CCCCCCCCCCCCCCCCNc1ccc(C(SCC)SCC)cc1 | 106% | 0% | 88% | 86% | 101% | 96% | 77% |
| CCCCCCCCCCCCCCCCNc1ccc(C(=O)NNC(C)=O)cc1 | <74% | 21% | 91% | 75% | <83% | 93% | <66% |
| CCCCCCCCCCCCCCCCNc1ccc(C(=O)O)cc1F | 89% | < 27% | <79% | 91% | 98% | 108% | <49% |
| CCCCCCCCCCCCCCCCN(C(C)=O)c1ccc(C(OC(C)=O)C(N)=O)cc1 (stereo not drawn) | 86% | < 40% | 110% | 93% | 111% | 109% | 89% |
| CCCCCCCCCCCCCCCCNc1ccc(C(=O)NC(C)=O)cc1 | 73% | < 35% | 91% | 86% | <87% | 93% | 74% |
| CCCCCCCCCCCCCCCCNc1ccc(C(=O)COC)cc1 | 85% | < 47% | 91% | 77% | 88% | 88% | <65% |
| CCCCCCCCCCCCCCCCNc1ccc(C(=O)OCC(O)CO)cc1 (stereo not drawn) | <67% |  | <71% | <73% | <82% | <85% | <45% |
| CCCCCCCCCCCCCCCCCCN(C)c1ccc(C(=O)O)cc1 | <61% |  | 91% | 86% | 92% | 101% | <75% |
| CCCCCCCCCCCCCCCCN(C(C)=O)c1ccc(COC(C)=O)cc1 | <71% |  | 95% | <70% | 93% | 97% | 80% |
| CCCCCCCCCCCCCCCCNc1ccc(C(=O)O)cc1Br | 96% and 99% |  | 93% and 97% | 95% and 104% | 100% and 99% | 92% and 101% | 91% and 100% |
| CCCCCCCCCCCCCCCCNc1ccc(C(=O)OCC(O)CO)cc1.Cl (stereo not drawn) | <49% |  | <69% | 98% | 92% | <88% | <30% |
| CCCCCCCCCCCCCCCCNc1ccc(C(=O)OCC)cc1C | 94% |  | 103% | 81% | <87% | 92% | 95% |
| CCCCCCCCCCCCCCCCNc1ccc(C#N)cc1 | 71% |  | 96% | 83% | 92% | 86% | 75% |
| CCCCCCCCCCCCCCN(C(C)=O)c1ccc(C(=O)O)cc1 | 80% |  | 91% | 98% | <80% | 95% | 96% |
| CCCCCCCCCCCCCCCCNc1ccc(C(=O)C[S+](C)[O-])cc1 (stereo not drawn) | <55% | 6% |  | <64% | 95% | 95% |  |
| CCCCCCCCCCCCCCCCCN(CC)c1ccc(C(=O)O)cc1 | 108% |  | 95% | 126% | 98% | 98% | 106% |
| CCCCCCCCCCCCCCCCN(CC)c1ccc(C(=O)O)cc1 | <63% |  | <86% | <78% | <60% | <74% | 98% |
| CCCCCCCCCCCCCCCCN(C(C)=O)c1ccc(C(=O)O)cc1 | 107% |  | 103% | 109% | 105% | 105% | 121% |
| CCCCCCCCCCCCCCCCNc1ccc(C(=O)[N-]S(=O)(=O)c2ccc(C)cc2)cc1.[Na+] | <37% |  | <48% | <52% | <52% | <64% | <32% |
| CCCCCCCCCCCCCCN(C)c1ccc(C(=O)O)cc1 | 92% |  | 97% | 82% | 94% | 97% | 103% |
| CCCCCCCCCCCCCCCCNc1ccc(CO)cc1 | 117% |  | 95% | 110% | 95% | 98% | 91% |
